Source: PubChem BioAssay (several laboratories)
Casp6 inh: inhibitors of human caspase-6; AID 686996; inhibition, % at 12.5 µM; purified caspase-6, Z-VEID-R110 cleavage fluorescence; 0.53% of 350,000 active; P55212;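 active = mean inhibition across replicates at least about 35%, with every replicate also reaching that limit, limit read from the data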
UHRF1 MBD2 ctr: UHRF1 methyl-DNA binding inhibition; Q96T88; UHRF1 binding to methylated oligo, TR-FRET; inhibition, % at 4.4 µM; 0.75% of 370,000 active; AID 687016;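 note: UHRF1 SRA domain binding a hemimethylated CpG hairpin DNA probe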
NSD2 inh: blocks human histone methyltransferase NSD2; NSD2 peptide methylation, AlphaScreen, 120 min; 0.54% of 310,000 active; AID 743445; inhibition, % at 12.5 µM; in the data active = inhibition above about 50%
TDP2 inh: TDP2 (human) inhibition, absorbance primary screen; O95551; recombinant TDP2, T5PNP hydrolysis, p-nitrophenol absorbance 415 nm; inhibition, % at 12.8 µM; 0.34% of 370,000 active; AID 720702;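 active = inhibition above the mean of all tested compounds plus 3 SD, set per campaign, cut at about 25% in these data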
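test system = human TDP2 enzyme | input = TDP2 enzyme at 120 nM final | medium = 50 mM Tris-HCl pH 7.5 with Mg2+, KCl, DTT, BSA | also added = T5PNP substrate, 5 mM | times = 2 h at 37 °C | technique = epi absorbance | benchmarks = high control without enzyme, low control DMSO plus TDP2 | replication = each compound tested once, singlicate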
LEDGF integ inh: blocks HIV-1 LEDGF/p75-dependent DNA integration. TR-FRET IN-LEDGF/p75 DNA integration, Eu/Cy5. inhibition, % at 3.7 µM. 0.64% of 370,000 active;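 active = inhibition above the screen-wide mean plus 3 SD, cut at about 13% in these data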;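 note: signal is the Cy5 over europium emission ratio at 671 and 618 nm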
MBD2 DNA inh: blocks human MBD2 binding to methylated DNA; AID 686964; TR-FRET, MBD2 binding to methylated oligonucleotide; 0.31% of 370,000 active; Q9UBB5; inhibition, % at 4.4 µM; in the data active = inhibition above about 13%
UHRF1 DNA bind: counter-screen for MBD2 inhibitors: human UHRF1 methylated DNA binding inhibitors. shares compounds with MBD2 DNA inh. UHRF1 binding to methylated oligonucleotide, TR-FRET. inhibition, % at 4.4 µM. AID 720530. 25% of 1,000 active;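 note: UHRF1 SRA domain binding a labeled hemimethylated CpG hairpin DNA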
MBD2 confirm: MBD2-DBD methyl-DNA binding inhibition, TR-FRET confirmation; shares compounds with MBD2 DNA inh; TR-FRET MBD2-DBD binding to methylated oligonucleotide; inhibition, % at 4.4 µM; 26% of 1,000 active; AID 720531; in the data active = inhibition above about 14%
A number is an active result; – = inactive; · = no result shown; ! = not confirmed by another sample. In the library only some 1.8% were active in any assay of this set; here they are far more common. Cut-off read from the data, not from the text of the source, unless noted: active = inhibition above about 21%; inactive = the rest.

SMILES	Casp6 inh	UHRF1 MBD2 ctr	NSD2 inh	TDP2 inh	LEDGF integ inh	MBD2 DNA inh	UHRF1 DNA bind	MBD2 confirm
COc1ccc2sc(-c3ccccc3OC)c(C#CCCO)c2c1	–	–	·	–	–	15	–	–
COc1ccc(NC(=O)Nc2ccc3c(c2)[C@@H]2C[C@@H](CC(=O)NC4CCCCC4)O[C@H](CO)[C@@H]2O3)cc1	–	·	·	·	·	·	·	·
O=c1nc2c(O)cccn2c2c1c(=O)[nH]c1ccccc12	–	43	–	–	–	23	25	26
CC(=O)Nc1ccc(NC(=O)C(C)OC(=O)C2(c3ccc(Cl)cc3)CCCC2)cc1 (stereo not drawn)	–	25	–	–	–	19	–	–
Cc1ccc(S(=O)(=O)N(C)C[C@@H]2OCCCC[C@H](C)Oc3ccc(NC(=O)NC(C)C)cc3C(=O)N([C@H](C)CO)C[C@@H]2C)cc1	–	·	·	·	·	·	·	·
CCCN1[C@H](C(=O)NC2CCCC2)[C@@H](CO)[C@@H]2Cn3c(ccc(-c4cccnc4)c3=O)[C@@H]21	–	·	·	·	·	·	·	·
Cc1ccc(C(=O)N2CCN(C(=O)CN3CCOCC3)C2)cc1	·	–	–	–	–	14	–	–
CC1(C)S[C@@H]2[C@H](NC(=O)[C@H](N)c3ccccc3)C(=O)N2[C@H]1C(=O)O	·	81!	·	–	52!	47!	77	31
COc1ccc(NC(=O)c2cccc(NC(=O)c3ccco3)c2)cc1	·	·	–	·	·	·	·	·
Cc1cnc(NC(=O)c2cc(-c3ccccc3)nn2-c2ccccc2)s1	–	–	–	–	–	25	–	–
NC(=O)COC(=O)c1cc(Cl)cc(Cl)c1N	–	–	–	–	–	32	–	–
Cc1ccccc1NC(=O)N1CCC(NC(=O)C2CCCCC2)CC1	–	–	–	–	–	14	–	–
Cc1ccc(S(=O)(=O)Nc2ccc3c(c2)C(=O)N([C@@H](C)CO)C[C@H](C)[C@H](CN(C)S(=O)(=O)c2cn(C)cn2)O3)cc1	–	·	·	·	·	·	·	·
CC(=O)c1c(C)[nH]c(C(=O)Nc2ccccn2)c1C	–	–	–	–	–	–	·	·
COc1cc2c(cc1OC)CC(C(=O)NCc1ccccc1)NC2 (stereo not drawn)	–	–	–	–	–	17	–	–
C=CCn1cnc2c(c1=O)c1nc3ccccc3nc1n2/N=C/c1cc(OC)c(OC)c(OC)c1	·	–	–	–	–	–	·	·
COC(=O)c1ccc(Oc2ccc3nnc(C)n3n2)cc1	·	–	–	–	–	13	–	–
O=C(CNc1ccccc1Cl)N/N=C1\CCCc2ccccc21	–	–	–	–	–	23	–	–
COc1cc(C(=O)NC2CCN(C)CC2)ccc1Nc1ncc2c(n1)N(C1CCCCC1)CCC(=O)N2C	–	37	·	–	–	24	30	28
Cc1noc(C)c1NC(=O)Nc1ccc2c(c1)C(=O)N([C@H](C)CO)C[C@@H](C)[C@H](CN(C)C(=O)Nc1ccc(F)cc1)OCCCC[C@@H](C)O2	–	·	·	·	·	·	·	·
O=C(CSc1ccccc1)N1CCc2ccccc21	·	22	–	–	–	14	–	–
C[C@@H]1CN([C@@H](C)CO)S(=O)(=O)c2ccc(C3=CCCC3)cc2O[C@H]1CN(C)C(=O)c1cccnc1	–	·	·	·	·	·	·	·
CCCCn1nnnc1-c1nc2ccccc2[nH]c1=O	–	–	·	–	–	–	·	·
COC(=O)C[C@@H]1CC[C@@H](NC(=O)C2CCC2)[C@@H](CO)O1	·	23	·	–	–	21	–	–
CC(=O)c1ccc(S(=O)(=O)N2CCn3cccc3C2C)cc1 (stereo not drawn)	–	–	–	–	–	–	·	·
ONC(=Nc1ccc(Cl)cc1)c1ccc(Cl)cc1	·	–	–	–	–	–	·	·
O=C(C[C@H]1CC[C@@H]2[C@H](COC[C@@H](O)CN2C(=O)Nc2ccc(F)cc2)O1)NCCc1ccccc1	–	·	·	·	·	·	·	·
CN1c2ccc(-c3ccccc3)cc2[C@@H]2[C@@H](CCN2C(=O)c2ccc3c(c2)OCO3)[C@@H]1CO	–	·	·	·	·	·	·	·
